Casp6 inh: caspase-6 (human) enzyme inhibition; P55212; purified caspase-6, Z-VEID-R110 cleavage fluorescence; 0.53% of 350,000 active; inhibition, % at 12.5 µM;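 active means mean inhibition across replicates at least about 35%, with every replicate also reaching that limit, limit read from the data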
UHRF1 binding: UHRF1 methyl-DNA binding inhibition; Q96T88; UHRF1 binding to methylated oligo, TR-FRET; inhibition, % at 4.4 µM; 0.75% of 370,000 active; in the data active means inhibition above about 21%;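 further: UHRF1 SRA domain binding a hemimethylated CpG hairpin DNA probe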
Target sequence (Q96T88 whole entry, looked up, the tested form may be a part): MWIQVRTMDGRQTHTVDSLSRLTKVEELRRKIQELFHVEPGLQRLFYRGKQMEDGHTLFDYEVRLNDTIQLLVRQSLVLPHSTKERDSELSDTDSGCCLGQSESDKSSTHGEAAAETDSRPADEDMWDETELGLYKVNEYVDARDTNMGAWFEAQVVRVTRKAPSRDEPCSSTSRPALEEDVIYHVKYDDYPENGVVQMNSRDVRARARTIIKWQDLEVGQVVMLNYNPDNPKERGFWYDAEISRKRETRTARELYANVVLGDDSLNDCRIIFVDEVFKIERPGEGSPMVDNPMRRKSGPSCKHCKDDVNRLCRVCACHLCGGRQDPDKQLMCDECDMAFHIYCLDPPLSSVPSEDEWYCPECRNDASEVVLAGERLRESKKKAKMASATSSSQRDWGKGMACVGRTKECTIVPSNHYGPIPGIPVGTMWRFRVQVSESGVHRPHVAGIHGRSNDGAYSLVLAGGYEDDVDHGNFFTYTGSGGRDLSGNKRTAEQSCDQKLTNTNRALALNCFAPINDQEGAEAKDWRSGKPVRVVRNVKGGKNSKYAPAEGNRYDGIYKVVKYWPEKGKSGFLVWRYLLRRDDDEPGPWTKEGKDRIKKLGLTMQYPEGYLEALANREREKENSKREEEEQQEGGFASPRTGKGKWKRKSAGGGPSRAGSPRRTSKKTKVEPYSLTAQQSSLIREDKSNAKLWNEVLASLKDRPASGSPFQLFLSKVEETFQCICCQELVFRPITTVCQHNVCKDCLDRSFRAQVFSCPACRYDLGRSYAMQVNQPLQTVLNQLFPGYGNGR
LEDGF integ inh: blocks HIV-1 LEDGF/p75-dependent DNA integration | 0.64% of 370,000 active | TR-FRET IN-LEDGF/p75 DNA integration, Eu/Cy5 | inhibition, % at 3.7 µM;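 active means inhibition above the screen-wide mean plus 3 SD, cut at about 13% in these data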;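 further: signal is the Cy5 over europium emission ratio at 671 and 618 nm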
TDP2 absorb: TDP2 (human) inhibition, absorbance primary screen. O95551. recombinant TDP2, T5PNP hydrolysis, p-nitrophenol absorbance 415 nm. inhibition, % at 12.8 µM. 0.34% of 370,000 active;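 active means inhibition above the mean of all tested compounds plus 3 SD, set per campaign, cut at about 25% in these data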
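System – recombinant human TDP2 · Amount – 120 nM TDP2 per well · Buffer or medium – Mg2+-containing Tris-HCl buffer, pH 7.5 · Reagent – T5PNP substrate, 5 mM · Dosing – 12.8 µM single point, 1% DMSO · Incubation – 2 h at 37 °C · Measured by – epi absorbance · Read-out basis – percent inhibition · Benchmarks – high control without enzyme, low control DMSO plus TDP2 · Repeats – singlicate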
MBD2 DNA inh: inhibitors of human MBD2 binding to methylated oligonucleotide | Q9UBB5 | TR-FRET | inhibition, % at 4.4 µM | 0.31% of 370,000 active | AID 686964; in the data active means inhibition above about 13%
NSD2 inh: NSD2 (human) methyltransferase inhibition; O96028; NSD2 peptide methylation, AlphaScreen, 120 min; inhibition, % at 12.5 µM; 0.54% of 310,000 active; AID 743445; in the data active means inhibition above about 50%
Large screens that a line does not name were inactive. An excerpt weighted towards active compounds, which were near 1.8% of everything screened.

O=C(C[C@@H]1CC[C@H]2[C@@H](COC[C@@H](O)CN2Cc2ccncc2)O1)NCc1ccccc1Cl	none (no result: UHRF1 binding, LEDGF integ inh, TDP2 absorb, MBD2 DNA inh, NSD2 inh)
CN(C)C(=O)C[C@@H]1C=C[C@@H](NC(=O)C2CCOCC2)[C@@H](CO)O1	none (no result: UHRF1 binding, LEDGF integ inh, TDP2 absorb, MBD2 DNA inh, NSD2 inh)
CSC1=NSC2=NC(=O)/C(=C\c3cccs3)C(=N)N12	none (no result: Casp6 inh)
CCOc1ccc(S(=O)(=O)N2CCCC(C(=O)NCC3CCCO3)C2)cc1Cl (stereo not drawn)	UHRF1 binding 83
O=C(NCC(F)(F)F)[C@H]1[C@H](CO)[C@H]2Cn3c(cccc3=O)[C@H]2N1Cc1cccc(F)c1	none (no result: UHRF1 binding, LEDGF integ inh, TDP2 absorb, MBD2 DNA inh, NSD2 inh)
CC(=O)Oc1cccc2c1C(=O)c1c(OC(C)=O)cc(C(=O)O)cc1C2=O	none (no result: Casp6 inh, NSD2 inh)
S=c1[nH]nc(-c2cccnc2)n1/N=C/C=C/c1ccco1	Casp6 inh 39
COC(=O)c1ccc2nc(-c3cccc(Cl)c3)c(Cc3ccccc3OC)n2c1	UHRF1 binding 21.2 (no result: NSD2 inh)
COc1cccc(-c2ccc([C@H]3[C@H](CO)N(C(=O)C4CC4)C34CN(C(C)=O)C4)cc2)c1	none (no result: UHRF1 binding, LEDGF integ inh, TDP2 absorb, MBD2 DNA inh, NSD2 inh)
S=c1[nH]nc(-c2ccc(Cl)cc2)n1/N=C/C=C/c1ccco1	none
COC(=O)c1ccc2nc(-c3ccc(C)cc3)c(Cc3ccc(C)cc3)n2c1	UHRF1 binding 20.8 (no result: NSD2 inh)
COc1cccc(NC(=S)N(CCN(C)C)Cc2cccs2)c1	UHRF1 binding 21
NS(=O)(=O)c1cc(C(=O)NC2CCSc3ccccc32)ccc1Cl (stereo not drawn)	Casp6 inh 80, UHRF1 binding 102, LEDGF integ inh 60, TDP2 absorb 73, MBD2 DNA inh 96, NSD2 inh 180
Cc1ccc(C)c(NC(=O)CN2C(=O)NC(C)(c3ccc4c(c3)OCCO4)C2=O)c1 (stereo not drawn)	UHRF1 binding 69.6
Cc1[nH]n(-c2ccccc2)c(=O)c1C(=O)c1ccc([N+](=O)[O-])cc1	none
O=C1/C(=C/c2ccco2)CCc2ccccc21	none
COc1ccc(CNC(=O)C2CCN(c3nnc(N4CCCC4=O)s3)CC2)cc1	UHRF1 binding 22 (no result: NSD2 inh)
Cc1ccc(NC(=O)CSc2nnc(Cn3cnc4ccccc43)o2)cc1	UHRF1 binding 21 (no result: Casp6 inh, NSD2 inh)
Cc1c(Cl)cccc1NC(=O)CSc1sc2c(O)cc(=O)[nH]c2c1C#N	none
O=C1C[C@@](C(=O)NCCN2CCOCC2)(c2ccc([N+](=O)[O-])cc2)[C@@H](c2ccc(CO)cc2I)N1CC12CC3CC(CC(C3)C1)C2	none (no result: UHRF1 binding, LEDGF integ inh, TDP2 absorb, MBD2 DNA inh, NSD2 inh)
CN(C)C(=O)C[C@H]1CC[C@@H]2[C@H](COC[C@H](O)CN2S(=O)(=O)c2ccccc2)O1	none (no result: UHRF1 binding, LEDGF integ inh, TDP2 absorb, MBD2 DNA inh, NSD2 inh)
N#Cc1c(SCC(=O)Nc2ccc(Cl)cc2Cl)sc2c(O)cc(=O)[nH]c12	Casp6 inh 40 (no result: NSD2 inh)
O=C(/C=C\c1ccco1)Oc1cccc2cccnc12	Casp6 inh 60
COc1cccc(NC(=S)N(CCCN2CCC(C)CC2)Cc2cccs2)c1	none (no result: NSD2 inh)
O=c1cc(Nc2cccc(Br)c2)[nH]c(=O)[nH]1	none
COc1cccc(S(=O)(=O)Nc2ccc3c(c2)[C@@H]2C[C@@H](CC(=O)NCc4cccc(F)c4)O[C@H](CO)[C@@H]2O3)c1	none (no result: UHRF1 binding, LEDGF integ inh, TDP2 absorb, MBD2 DNA inh, NSD2 inh)
Cc1ccc(S(=O)(=O)NCC(=O)OCC(=O)Nc2ccc(C)c(S(=O)(=O)N3CCOCC3)c2)cc1	none
Cc1ccc(NC(=S)N2CCN(c3ccccc3F)CC2)c(C)c1	UHRF1 binding 24
O=C(Nc1cc(F)ccc1F)N1CC(=O)N2[C@H](C1)[C@@H](c1ccc(-c3cccc(F)c3)cc1)[C@@H]2CO	none (no result: UHRF1 binding, LEDGF integ inh, TDP2 absorb, MBD2 DNA inh, NSD2 inh)
CS(=O)(=O)N1N=C(c2ccco2)CC1c1ccco1 (stereo not drawn)	Casp6 inh 62.3
O=C(O)c1cccc(N2C(=O)c3cc([N+](=O)[O-])cc4cc([N+](=O)[O-])cc(c34)C2=O)c1	Casp6 inh 45
Cc1cccc(C(=O)NNC(=O)c2ccc(-c3ccccc3)cc2)c1	none (no result: Casp6 inh)
CC(C)C[C@@H](CN)NC(=O)c1nc[nH]c1C(=O)N[C@@H](Cc1c[nH]c2ccccc12)C(=O)CNC[C@H](C)NC(=O)c1nc[nH]c1C(=O)N[C@@H](CC(=O)O)C(=O)O	UHRF1 binding 22 (no result: NSD2 inh)
O=C(C[C@@H]1C[C@H]2c3cc(NC(=O)C4CCC4)ccc3O[C@H]2[C@@H](CO)O1)NC1CCCC1	none (no result: UHRF1 binding, LEDGF integ inh, TDP2 absorb, MBD2 DNA inh, NSD2 inh)
CCc1cc(-c2nnn(CCC3COCCO3)c2CC)cc(CC)c1-c1cn(Cc2ccc3ccccc3c2)nn1 (stereo not drawn)	UHRF1 binding 65.4 (no result: NSD2 inh)
Cc1cc(C)n(-c2ccc3nnc(C)n3n2)n1	UHRF1 binding 24
CC(C)C[C@@H](CNCC(=O)[C@H](Cc1c[nH]c2ccccc12)NC(=O)c1[nH]cnc1C(=O)N[C@H](CN)CC(C)C)NC(=O)c1nc[nH]c1C(=O)N[C@@H](CC(=O)O)C(=O)O	UHRF1 binding 22 (no result: NSD2 inh)
CCOC(=O)c1cc(-c2cc(OC)c(OC)c(OC)c2)nc2c1c(=O)[nH]c(=O)n2Cc1ccccc1	none
CCCSc1nnc(NC(=O)CSc2sc3c(O)cc(=O)[nH]c3c2C#N)s1	Casp6 inh 45
N=C1C(=O)OCC1c1ccccc1NC(=O)c1ccc(F)cc1 (stereo not drawn)	UHRF1 binding 50.9 (no result: Casp6 inh)
CN(C)C(=O)C[C@@H]1CC[C@@H]2[C@@H](COc3ccc(NS(=O)(=O)c4cccc(F)c4)cc3C(=O)N2C)O1	none (no result: UHRF1 binding, LEDGF integ inh, TDP2 absorb, MBD2 DNA inh, NSD2 inh)
O=C(CCl)NC(Cc1c[nH]c2ccc(OCc3ccccc3)cc12)C(=O)O (stereo not drawn)	Casp6 inh 36.0
N#Cc1c(SCC(=O)Nc2ccccc2C(F)(F)F)sc2c(O)cc(=O)[nH]c12	Casp6 inh 43, UHRF1 binding 31
COC1C=CC(CNC(=O)c2cc3c(=O)n4cccc(C)c4nc3n2C)(OC)O1 (stereo not drawn)	UHRF1 binding 69
CCOc1nc(C)cc(C)c1S(=O)(=O)c1ccc(Cl)cc1	UHRF1 binding 25
O=S(=O)(c1ccccc1)c1ccc(NCc2ccco2)cc1	none (no result: Casp6 inh)
C[C@@H]1CN([C@@H](C)CO)C(=O)Cc2cc(NC(=O)C3CCCCC3)ccc2O[C@H]1CN(C)CC1CCCCC1	none (no result: UHRF1 binding, LEDGF integ inh, TDP2 absorb, MBD2 DNA inh, NSD2 inh)
CC(C)C[C@@H](CNCC(=O)[C@H](Cc1c[nH]c2ccccc12)NC(=O)c1[nH]cnc1C(=O)N[C@@H](C)CN)NC(=O)c1nc[nH]c1C(=O)N[C@@H](C)C(=O)O	UHRF1 binding 22 (no result: NSD2 inh)
O=C(CSc1nnc(-c2ccccc2Br)o1)N1CCOCC1	none
CCC(=O)N(C)C[C@@H]1Oc2ncc(-c3ccc(C)cc3)cc2C(=O)N([C@H](C)CO)C[C@@H]1C	none (no result: UHRF1 binding, LEDGF integ inh, TDP2 absorb, MBD2 DNA inh, NSD2 inh)
C[C@@H]1CN([C@H](C)CO)S(=O)(=O)c2ccc(C#CC3CC3)cc2O[C@H]1CN(C)C(=O)c1cccnc1	none (no result: UHRF1 binding, LEDGF integ inh, TDP2 absorb, MBD2 DNA inh, NSD2 inh)
CC(O)(CS(=O)(=O)Cc1ccccc1)C(=O)Nc1ccc(C(F)(F)F)cc1 (stereo not drawn)	none (no result: Casp6 inh)
Cc1cc(C)cc(N2C(=O)C=CC2=O)c1	none
